# This is a sample that favours compounds with a hit; in the whole collection about 5.5% have one here.
# STAT3 inh: IL-6 driven STAT3 reporter inhibitors, primary screen, U3A cells, luciferase, luminescence, MLSCN library. inhibition, % at 5.5 µM. AID 862, 2007. 190,000 tested, 0.89% active. IL-6 STAT3-luciferase reporter; host cell line lacks STAT1;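 active = inhibition above the mean inhibition across all screened compounds plus 3 SD, cut at about 44% in these data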
# Cl transport mod: KCC2 cotransporter modulators, thallium flux, primary screen, cell-based, HEK293 KCC2, FluoZin-2 fluorescence, MLSMR | Solute carrier family 12 member 5 (Homo sapiens), Q9H2X9 | KCC2 cells, thallium flux FluoZin-2 fluorescence | B-score of Tl+ flux slope (higher = more flux/activation; lower = inhibition) at 10 µM | 190,000 tested, 2.2% active;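 active = thallium flux slope and its plate-corrected score both differing from the plate sample mean at a set confidence after two filtering rounds, in either direction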;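 also: slope of fluorescence scaled to starting intensity during 10 to 20 s after thallium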
# STAT1 inh: STAT1 signaling inhibitors, primary screen, cell-based, HTS, luciferase reporter; NIH 3T3 STAT1-luciferase reporter, IFN-gamma, luminescence; inhibition, % at 5.5 µM; 200,000 tested, 0.35% active;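 active = inhibition above a set limit, the mean inhibition across all tested compounds plus 3 SD, cut at about 34% in these data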
# STAT3 act-1: IL-6 driven STAT3 reporter potentiators, primary screen, U3A cells, luciferase, luminescence, MLSCN library; 190,000 tested, 0.91% active; activation (% of control), % at 5.6 µM; IL-6 STAT3-luciferase reporter; 100% = signal with IL-6 EC80 alone; AID 871, 2007;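 active = activation above the screen-wide mean of compound activation plus 3 SD, cut at about 130% in these data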
#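 Test system: human U3A cells carrying STAT3-luciferase construct; control set: IL-6-only wells as 100% reference; timing: compound pre-incubation 1 h before IL-6, then 6 h stimulation at 37 °C; also added: IL-6 stimulus at 33 ng/mL final; evaluation: % activation versus median of IL-6-stimulated wells; detection: reporter luminescence signal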
# HSV augment: enhancers of HSV replication in host cells, fold increase, host cell viability. HSV replication augmentation in cells. maximum fold increase. 220,000 tested, 0.005% active; in the data active = maximum fold increase above about 1.5; tested in PC3 cells
# STAT1 act-1: STAT1 signaling activators, primary screen, cell-based, HTS, luciferase reporter; 200,000 tested, 2.6% active; activation (% of control), % at 5.5 µM; NIH 3T3 STAT1-luciferase reporter, IFN-gamma, luminescence; 100% = IFN-gamma alone, no compound;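 active = activation above the screen-wide mean activation plus 3 SD, cut at about 130% in these data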
# STAT3 act-2: STAT3 reporter potentiators, retest of hits, confirmation, U3A cells, luciferase, luminescence; shares compounds with STAT3 act-1; IL-6 potentiation; U3A cells lack STAT1; 100 means same as IL-6 alone; potentiation (% of control), % at 5.7 µM; 1,200 tested, 64% active;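 active = percent activation of the STAT3 luciferase reporter above a set limit taken from the earlier primary screen, cut at about 130% in these data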
# NFkB act 2: NF-kB reporter activators in human cells, counter-screen for STAT3 activator project | shares compounds with STAT3 act-1 | NF-kappaB reporter activation | activation (% of control), % at 5.7 µM | 1,200 tested, 11% active; in the data active = activation above about 120%;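 also: reporter induced by TNF-alpha stimulation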
# STAT1 act-2: STAT1 reporter activators, IFN-gamma induced, counter-screen for STAT3 activator project, cell-based, NIH 3T3, luciferase luminescence; NIH 3T3 STAT1-luciferase reporter; shares compounds with STAT3 act-1; activation (% of control), % at 5.7 µM; 1,200 tested, 13% active; AID 1318, 2008;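 active = activation above the solvent-only control well mean plus 3 SD, set per screening run, cut at about 120% in these data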
# A number is an active result; - = inactive; ? = inconclusive; . = not tested or not shown.
SMILES,STAT3 inh,Cl transport mod,STAT1 inh,STAT3 act-1,HSV augment,STAT1 act-1,STAT3 act-2,NFkB act 2,STAT1 act-2
Cc1cc(NC(=O)CSc2nc3c([nH]c4ccccc43)c(=O)n2-c2cccc(C(F)(F)F)c2)no1,-,-,-,148,-,-,138,-,-
COc1nc(-c2ccc(Cl)cc2)ccc1-c1noc(-c2ccco2)n1,-,.,-,-,-,-,.,.,.
O=C(Nc1cc(S(=O)(=O)N2CCOCC2)ccc1Cl)C(=O)c1c(-c2ccccc2)cc2ccccn12,-,-,-,-,-,-,.,.,.
O=C(C1CCCO1)N1CCN(c2c3c(nc4cc(-c5ccc(F)cc5)nn24)CCC3)CC1 (stereo unspecified),-,-,-,137,-,-,-,-,-
CCn1c(SCc2nc3ccccc3s2)nnc1-c1cccs1,-,-,-,142,-,-,143,-,129
NNc1nc(-c2ccccc2)cs1,-,-,-,-,-,-,.,.,.
O=C(Nc1nc2nccc(-c3ccccc3)n2n1)c1ccc(F)cc1,-,-,-,-,-,-,.,.,.
CN(CCC#N)S(=O)(=O)c1ccc2[nH]cc(C(=O)NCCc3ccccc3)c(=O)c2c1,-,-,-,-,-,-,.,.,.
O=C1c2oc3ccc(F)cc3c(=O)c2C(c2ccc(F)cc2)N1CCCN1CCOCC1 (stereo unspecified),-,-,-,-,-,-,.,.,.
COc1ccc2ncn(-c3ccccc3)c2c1,-,-,-,136,-,-,-,-,-
COCCn1c(SCC(=O)Nc2cccc(S(N)(=O)=O)c2)nc2cc(Cl)ccc2c1=O,-,-,-,-,-,-,.,.,.
COc1ccc(C(C#N)N2N=C(c3ccccc3)CC2c2ccccc2)cc1OC (stereo unspecified),-,-,-,-,-,-,.,.,.
O=c1c(-c2nnc(SCc3ccc(Cl)c(Cl)c3)o2)cccn1Cc1ccccc1,-,-,-,-,-,-,.,.,.
Cc1ccc(C(=O)N2CCN(S(=O)(=O)c3ccc(C)cc3)CC2)cc1,-,-,-,146,-,-,-,-,-
CCc1nc2c(c(=O)c3ccccc3n2C)c(=O)n1CCc1ccc(OC)cc1,-,-,-,144,-,-,202,-,-
COc1nc2c(C)cccc2cc1-c1noc(-c2ccco2)n1,-,-,-,163,-,-,144,-,-
O=C(CN1CCN(c2nc(-c3ccccc3)cs2)CC1)NNC(=O)c1ccc(Br)cc1,-,-,-,-,-,-,.,.,.
Cc1ccc(C)n1-n1cnc2sc(-c3ccccc3)cc2c1=O,-,-,-,-,-,-,.,.,.
Cc1sc2ncnc(SCC(=O)NNC(=O)c3ccco3)c2c1C,-,-,-,-,-,-,.,.,.
C[n+]1c2n(c3ccccc31)N=C(c1ccccc1)CS2,-,-,-,140,-,-,149,-,-
Cc1ccc(N/N=C2\CS(=O)(=O)N(C)c3ccsc32)cc1,-,.,-,141,-,-,144,121,-
COc1ccc(C(c2c(O)nc[nH]c2=O)c2c(O)nc[nH]c2=O)cc1,.,-,.,.,-,.,.,.,.
COC(=O)c1ccc(CSc2nnc(C)n2N)o1,-,-,-,-,-,-,.,.,.
COc1cccc(-n2c(SCC(=O)Nc3cc(C)on3)nc3c([nH]c4ccccc43)c2=O)c1,-,-,-,144,-,-,135,-,-
Nc1ccccc1Nc1cc(-c2ccccc2)nn1-c1ccccc1,-,-,-,-,-,-,.,.,.
SMILES,STAT3 inh,Cl transport mod,STAT1 inh,STAT3 act-1,HSV augment,STAT1 act-1,STAT3 act-2,NFkB act 2,STAT1 act-2
Cc1ccc(C(=O)C(NC(=O)c2ccco2)Nc2sc3c(c2C(N)=O)CCCC3)cc1 (stereo unspecified),-,-,-,-,-,-,.,.,.
COc1ccc(C(=O)n2nc(C)cc2Nc2ccccc2)cc1,-,-,-,167,-,-,153,-,136
COC(=O)c1cc2ccsc2n1CC(=O)Nc1cc(Cl)ccc1OC,-,-,-,152,-,-,147,-,-
CCC(C)C(=O)Nc1nc(C)c(-c2csc(Nc3ccc(Cl)cc3)n2)s1 (stereo unspecified),-,-,-,139,-,-,-,-,-
CC1SC(C)C(=O)N(CC(=O)NC2CCCCC2)C1=O (stereo unspecified),-,-,-,-,-,-,.,.,.
CN(C1CCCCC1)S(=O)(=O)c1ccc(C(=O)N2CCN(c3nc4ccccc4s3)CC2)cc1,-,-,-,-,-,-,.,.,.
COc1cccc(-c2nc(N3CCCCC3C)c3ccccc3n2)c1O (stereo unspecified),-,-,-,138,-,-,138,-,-
Cc1ccc2nc(SCC(=O)Nc3cc([N+](=O)[O-])ccc3F)[nH]c2c1,-,-,-,139,-,-,139,-,-
O=c1c2ccccc2ncn1Cc1ccco1,-,.,-,147,-,-,145,-,-
O=C(Nc1nc(-c2cccs2)cs1)c1cccc(S(=O)(=O)N2CCCCCC2)c1,-,.,-,140,?,-,-,-,125
CCc1ccc(S(=O)(=O)Nc2ccc(O)c3c(=O)cc(-c4ccccc4Cl)oc23)cc1,.,-,.,.,-,.,.,.,.
O=C(Nc1cccc(F)c1)c1c(O)c2cccc3c2n(c1=O)CCC3,-,.,-,142,-,-,143,-,-
CNc1c([N+](=O)[O-])cnn1-c1ccccn1,-,-,-,-,-,-,.,.,.
Cn1nnc(NC(=O)COc2ccc(C3CCCCC3)cc2)n1,-,-,-,-,.,-,.,.,.
Cc1ccc(NC(=S)N(CCCN(C)C)Cc2cc3cc4c(cc3[nH]c2=O)OCO4)c(C)c1,-,-,-,-,-,-,.,.,.
O=C(c1ccccc1C(=O)N(c1ccccc1)c1ccccc1)N1CCCCC1,-,-,-,-,-,-,.,.,.
CC1CCN(S(=O)(=O)c2ccc3c(c2)C(=NO)c2cc(S(=O)(=O)N4CCC(C)CC4)ccc2-3)CC1,-,-,-,136,-,-,-,131,-
CC(C)Sc1nc2c([nH]c3ccccc32)c(=O)n1C,-,-,-,158,-,-,159,-,-
